From ChEMBL document CHEMBL4837210 (Eur J Med Chem, 2021)

Legend:
Assay type in all cases: functional
[1] = test system: Bacillus subtilis; assay: Antibacterial activity against penicillin-susceptible Bacillus subtilis ATCC 9372 assessed as bacterial growth inhibition incubated for 24 hrs by CLSI protocol based broth microdilution method
[2] = test system: Staphylococcus aureus; assay: Antibacterial activity against Staphylococcus aureus assessed as inhibition of bacterial growth measured by broth microdilution method; details: time 24 hrs
Method in brief: (§1)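 Broth microdilution in Mueller Hinton broth. A 0.5 McFarland suspension was diluted tenfold, giving an inoculum of 1.5 × 10⁷ cfu/mL. This was added to 2-fold serial compound dilutions from […]. Plates were incubated aerobically at 37 °C for 24 h. MIC was the lowest concentration with no visible turbidity.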

[3] = test system: Escherichia coli; assay: Antibacterial activity against penicillin-susceptible Escherichia coli ATCC 25922 assessed as inhibition of bacterial growth measured by broth microdilution method; details: time 24 hrs; method in brief: as §1
[4] = test system: Streptococcus pyogenes; assay: Antibacterial activity against erythromycin-susceptible Streptococcus pyogenes clinical isolate 1 assessed as bacterial growth inhibition incubated for 24 hrs by CLSI protocol based broth microdilution method
[5] = test system: Staphylococcus aureus; assay: Antibacterial activity against erythromycin-susceptible Staphylococcus aureus ATCC 25923 assessed as bacterial growth inhibition incubated for 24 hrs by CLSI protocol based broth microdilution method
[6] = test system: Streptococcus pyogenes; assay: Antibacterial activity against erythromycin-resistant Streptococcus pyogenes 2 assessed as bacterial growth inhibition incubated for 24 hrs by CLSI protocol based broth microdilution method
[7] = test system: Bacillus pumilus; assay: Antibacterial activity against penicillin-susceptible Bacillus pumilus CMCC 63202 assessed as bacterial growth inhibition by broth dilution method; details: time 24 hrs; method in brief: as §1
[8] = test system: Staphylococcus aureus; assay: Antibacterial activity against methicillin-resistant Staphylococcus aureus ATCC 43300 assessed as inhibition of bacterial growth by broth microdilution method; details: time 24 hrs
Method in brief: (§2)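 Broth microdilution MIC. A 0.5 McFarland suspension was diluted 10-fold and added at 1.5 × 10⁷ cfu/mL to 2-fold dilutions (0.125–64) in Mueller Hinton broth. Incubated aerobically 24 h at 37 °C. MIC was the lowest concentration with no visible turbidity.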

[9] = test system: Staphylococcus epidermidis; assay: Antibacterial activity against penicillin-resistant Staphylococcus epidermidis assessed as inhibition of bacterial growth measured by broth microdilution method; details: time 24 hrs
[10] = test system: Staphylococcus aureus; assay: Antibacterial activity against penicillin-resistant Staphylococcus aureus assessed as inhibition of bacterial growth measured by broth microdilution method; details: time 24 hrs; method in brief: as §2
[11] = test system: Pseudomonas aeruginosa; assay: Antibacterial activity against penicillin-susceptible Pseudomonas aeruginosa ATCC27853 assessed as bacterial growth inhibition incubated for 24 hrs by CLSI protocol based broth microdilution method

Structure (SMILES)	MIC [1] [µg/mL]	MIC [2] [µg/mL]	MIC [3] [µg/mL]	MIC [4] [µg/mL]	MIC [5] [µg/mL]	MIC [6] [µg/mL]	MIC [7] [µg/mL]	MIC [8] [µg/mL]	MIC [9] [µg/mL]	MIC [10] [µg/mL]	MIC [11] [µg/mL]
CCCCCCNc1c2ccccc2[n+](C)c2ccccc12.[Cl-]	64	64	> 64	32	64	32	64	64	64	64	> 64
C[n+]1c2ccccc2c(/C=C/c2ccccc2)c2ccccc21.[I-]	1	2	> 64	0.25	0.5	0.5	2	4	8	8	> 64
COc1ccc(C#Cc2c3ccccc3[n+](C)c3ccccc23)cc1.[I-]	4	4	> 64	16	4	16	4	8	16	16	> 64
CCCCCCCNc1c2ccccc2[n+](C)c2ccccc12.[Cl-]	32	16	> 64	16	16	32	32	32	32	16	> 64
CCc1ccc(/C=C/c2c3ccccc3[n+](C)c3ccccc23)cc1.[I-]	1	1	64	0.5	0.5	1	1	2	4	8	> 64
CCCOc1ccc(C#Cc2c3ccccc3[n+](C)c3ccccc23)cc1.[I-]	4	4	> 64	16	4	16	4	4	8	16	> 64
C[n+]1c2ccccc2c(-n2cccc2)c2ccccc21.[Cl-]	64	64	> 64	16	32	64	64	> 64	> 64	64	> 64
C[n+]1c2ccccc2c(Nc2ccncn2)c2ccccc21.[Cl-]	16	32	> 64	> 64	16	> 64	64	32	> 64	> 64	> 64
CCCCc1ccc(/C=C/c2c3ccccc3[n+](C)c3ccccc23)cc1.[I-]	1	2	> 64	0.5	1	0.5	0.5	8	2	8	> 64
COc1cccc(-c2c3ccccc3[n+](C)c3ccccc23)c1.[I-]	16	8	> 64	8	4	32	32	> 64	> 64	> 64	> 64
C[n+]1c2ccccc2c(-c2cccc(F)c2)c2ccccc21.[I-]	16	16	> 64	4	8	16	32	> 64	> 64	> 64	> 64
Cc1ccccc1C#Cc1c2ccccc2[n+](C)c2ccccc12.[I-]	8	2	> 64	8	4	16	8	4	16	8	> 64
CCOc1ccc(/C=C/c2c3ccccc3[n+](C)c3ccccc23)cc1.[I-]	2	1	> 64	< 0.125	0.5	0.5	16	2	4	8	> 64
COc1ccccc1C#Cc1c2ccccc2[n+](C)c2ccccc12.[I-]	8	4	> 64	16	8	16	2	8	16	16	> 64
CCCCCCCCNc1c2ccccc2[n+](C)c2ccccc12.[Cl-]	16	8	> 64	16	8	16	16	16	16	4	> 64
C[n+]1c2ccccc2c(/C=C/c2ccc(F)cc2)c2ccccc21.[I-]	2	2	> 64	0.5	1	0.5	2	8	8	16	> 64
Cc1ccccc1-c1c2ccccc2[n+](C)c2ccccc12.[I-]	32	64	> 64	64	8	> 64	> 64	> 64	> 64	> 64	> 64
C[n+]1c2ccccc2c(/C=C/c2ccc(-c3ccccc3)cc2)c2ccccc21.[I-]	1	1	32	0.5	0.5	0.5	2	2	2	4	> 64
Cc1ccc(-c2c3ccccc3[n+](C)c3ccccc23)cc1.[I-]	4	4	> 64	4	1	16	8	64	64	> 64	> 64
CCOc1ccc(C#Cc2c3ccccc3[n+](C)c3ccccc23)cc1.[I-]	4	4	> 64	16	4	8	4	4	8	8	> 64
Cc1ccc(/C=C/c2c3ccccc3[n+](C)c3ccccc23)cc1.[I-]	1	1	64	0.25	0.5	0.5	0.5	4	2	8	> 64
COc1ccc(/C=C/c2c3ccccc3[n+](C)c3ccccc23)cc1OC.[I-]	8	8	> 64	2	4	4	1	16	32	64	> 64
